# Experimental data from different studies.
# Lines come from different studies, so protocols differ.
# Sample: plasma
# Route: intravenous
SMILES,system,setting,Vd
C[C@]12CC[C@H](n3ccnc3)CC1=CC[C@@H]1[C@@H]2CC[C@]2(C)C(n3cnc4ccccc43)=CC[C@@H]12,Sprague-Dawley rat,1 mg/kg,~6 L/kg
COc1ccc2c(Cc3ccccc3F)c3[n+](cc2c1OC)CCc1cc2c(cc1-3)OCO2.[Br-],rat,5 mg/kg,71.8 L/kg
CCOC(=O)[C@@]12C[C@@H]1[C@@H](n1ccc3c(NC)nc(C#Cc4ccc(Cl)s4)nc31)[C@H](O)[C@@H]2O,male Sprague-Dawley rat,0.5 mg/kg,33.8 L/kg
Cc1noc(-c2cc3cc(-c4nc(C(=O)NCc5ccncc5)[nH]c4C)ccc3[nH]2)n1,Sprague-Dawley rat,1 mg/kg,1.5 L/kg
C=CC(=O)Nc1cc(Nc2nccc(Nc3cc(Cl)c(F)cc3C(C)(C)O)n2)c(OC)cc1N1CC[C@@H](N(C)C)C1,Wistar rat,3 mg/kg,13.6 L/kg
Oc1cc(O)cc(-c2cc3ccc(O)cc3o2)c1,male rat,5 mg/kg,0.393 L/kg
Cc1nc(Nc2ncc(C(=O)Nc3c(C)cccc3Cl)s2)cc(N2CCN(CCO)CC2)n1,female Sprague-Dawley rat,5 mg/kg,4.6 L
CCCC[C@@H]1NC(=O)[C@H](Cc2ccc(O)cc2)NC(=O)[C@@H]2CCCN2C(=O)[C@H](CC(=O)O)NC(=O)[C@H](C)NC(=O)[C@H](Cc2ccccc2)NC(=O)[C@@H]2CSCCC(=O)N3CN(CN(C3)C(=O)CCSC[C@@H](C(=O)N[C@@H](C)C(N)=O)NC1=O)C(=O)CCSC[C@H](NC(C)=O)C(=O)N[C@@H](CC(C)(C)C)C(=O)N1CCC[C@H]1C(=O)N[C@@H](CCC(=O)O)C(=O)N[C@H](CCCCNC(=O)CCc1cn(CCOCCOCCOCCOCCOCCOCCOCCOCCOCCOCCNC(=O)CCOCCN(CCOCCC(=O)NCCOCCOCCOCCOCCOCCOCCOCCOCCOCCOCCn3cc(CCC(=O)NCCCC[C@H]4NC(=O)[C@H](CCC(=O)O)NC(=O)[C@@H]5CCCN5C(=O)[C@H](CC(C)(C)C)NC(=O)[C@@H](NC(C)=O)CSCCC(=O)N5CN6CN(C5)C(=O)CCSC[C@H](NC(=O)[C@H](Cc5ccc(O)cc5)NC(=O)[C@@H]5CCCN5C4=O)C(=O)N[C@@H](Cc4ccccc4)C(=O)N[C@@H](C)C(=O)N[C@@H](CC(=O)O)C(=O)N4CCC[C@H]4C(=O)N[C@@H](Cc4ccc(O)cc4)C(=O)N[C@@H](CCCC)C(=O)N[C@H](C(=O)N[C@@H](C)C(N)=O)CSCCC6=O)nn3)CCOCCC(=O)NCCOCCOCCOCCOCCOCCOCCOCCOCCOCCOCCn3cc(CCC(=O)N[C@H]4CSCCC(=O)N5CN6CN(C5)C(=O)CCSC[C@H](NC(=O)[C@@H](CC(=O)O)NC(=O)[C@H](Cc5cccc7ccccc57)NC(=O)[C@@H]5CCCN5C4=O)C(=O)N[C@@H](CCSC)C(=O)N[C@@H](CCCCNC(=N)N)C(=O)N[C@@H](CC(=O)O)C(=O)N[C@@H](Cc4c[nH]c5ccccc45)C(=O)N[C@@H](CO)C(=O)N[C@@H]([C@@H](C)O)C(=O)N4CCC[C@H]4C(=O)N4C[C@H](O)C[C@H]4C(=O)N[C@@H](Cc4c[nH]c5ccccc45)C(=O)N[C@H](C(N)=O)CSCCC6=O)nn3)nn1)C(=O)N1CCC[C@H]1C(=O)N[C@@H](Cc1ccc(O)cc1)C(=O)N2,rat,2 mg/kg,0.44 L/kg
Oc1c(Br)cc(Cl)c2cccnc12,Sprague-Dawley rat,2 mg/kg,21.3 L/kg
CCc1cc(C(=O)NC)c2nccc(N3CCc4c(cc(Cn5ccnc5)cc4-c4cn(C)nc4C(F)(F)F)C3=O)c2c1,male Sprague-Dawley rat,3 mg/kg,1 L/kg
COc1cc(F)ccc1-c1ncnc(Nc2cccc(C[S@](C)(=N)=O)c2)n1,male Wistar rat,,1 L/kg
CCCCCCCCCCCCCCCc1ccc(CP(=O)(O)O)cc1,male Sprague-Dawley rat,5.8 mg/kg,3.9 L/kg
CCCC[C@@H]1NC(=O)[C@H](Cc2ccc(O)cc2)NC(=O)[C@@H]2CCCN2C(=O)[C@H](CC(=O)O)NC(=O)[C@H](C)NC(=O)[C@H](Cc2ccccc2)NC(=O)[C@@H]2CSCCC(=O)N3CN(CN(C3)C(=O)CCSC[C@@H](C(=O)N[C@@H](C)C(N)=O)NC1=O)C(=O)CCSC[C@H](NC(C)=O)C(=O)N[C@@H](CC(C)(C)C)C(=O)N1CCC[C@H]1C(=O)N[C@@H](CCC(=O)O)C(=O)N[C@H](CCCCNC(=O)CCc1cn(CCOCCOCCOCCOCCOCCC(=O)N[C@H]3CSCCC(=O)N4CN5CN(C4)C(=O)CCSC[C@H](NC(=O)[C@@H](CC(=O)O)NC(=O)[C@H](Cc4cccc6ccccc46)NC(=O)[C@@H]4CCCN4C3=O)C(=O)N[C@@H](CCSC)C(=O)N[C@@H](CCCCNC(=N)N)C(=O)N[C@@H](CC(=O)O)C(=O)N[C@@H](Cc3c[nH]c4ccccc34)C(=O)N[C@@H](CO)C(=O)N[C@@H]([C@@H](C)O)C(=O)N3CCC[C@H]3C(=O)N3C[C@H](O)C[C@H]3C(=O)N[C@@H](Cc3c[nH]c4ccccc34)C(=O)N[C@H](C(N)=O)CSCCC5=O)nn1)C(=O)N1CCC[C@H]1C(=O)N[C@@H](Cc1ccc(O)cc1)C(=O)N2,rat,2 mg/kg,1 L/kg
